# Data taken from ChEMBL document CHEMBL1149148, “Synthesis and structure-activity relationships of novel 7-substituted 1,4-dihydro-4-oxo-1-(2-thiazolyl)-1,8-naphthyridine-3-carboxylic acids as antitumor agents. Part 2” (J Med Chem, 2004).
# Columns and labels:
# [1] = tested on: P388; assay: Cytotoxic activity against murine P388 leukemia cells; format: functional, cell-based; conditions: Mus musculus
# [2] = tested on: Mus musculus; assay: Ratio of median survival time of treated mice (T) to that of median survival time of controls (C) in mice infected with p388 cells (in vivo) at a dose of 50 mg/kg; format: functional
# Procedure, shortened: (§1)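 BDF1 mice implanted ip with 0.1 mL diluted ascites fluid carrying 10⁶ P388 leukemia cells. Dosing ip on days 1 and 5 after implantation. Test compounds were suspended in 0.4% CMC, and reference drugs were dissolved and diluted in distilled water. Seven mice per group. T/C (%) = median survival time of treated group / median survival time of control group × 100.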
# [3] = tested on: Mus musculus; assay: Ratio of median survival time of treated mice (T) to that of median survival time of controls (C) in mice infected with p388 cells (in vivo) at a dose of 3.13 mg/kg; format: functional; procedure, shortened: as §1
# [4] = Solubility at pH 7.2; format: physicochemical; conditions: buffer
# Procedure, shortened: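 Water solubility measured in pH 7.2 phosphate buffer, reported in mg/mL.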
# [5] = tested on: Mus musculus; assay: Ratio of median survival time of treated mice (T) to that of median survival time of controls (C) in mice infected with p388 cells (in vivo) at a dose of 12.5 mg/kg; format: functional; procedure, shortened: as §1
# [6] = tested on: Mus musculus; assay: Ratio of median survival time of treated mice (T) to that of median survival time of controls (C) in mice infected with p388 cells (in vivo) at a dose of 6.25 mg/kg; format: functional; procedure, shortened: as §1
# [7] = tested on: Mus musculus; assay: Ratio of median survival time of treated mice (T) to that of median survival time of controls (C) in mice infected with p388 cells (in vivo) at a dose of 0.78 mg/kg; format: functional; procedure, shortened: as §1
# [8] = tested on: Mus musculus; assay: Ratio of median survival time of treated mice (T) to that of median survival time of controls (C) in mice infected with p388 cells (in vivo) at a dose of 25 mg/kg; format: functional; procedure, shortened: as §1
# [9] = tested on: Mus musculus; assay: Ratio of median survival time of treated mice (T) to that of median survival time of controls (C) in mice infected with p388 cells (in vivo) at a dose of 1.56 mg/kg; format: functional; procedure, shortened: as §1
# [10] = tested on: PANC-1; assay: Cytotoxic activity against human tumor PANC-1 pancreas cells; format: functional, cell-based
# Procedure, shortened: (§2)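 Hs746T and PANC-1 cells kept in Dulbecco's modified Eagle's medium with 10% FBS. Seeded at (1-2) × 10⁴ cells/mL, 24 h preincubation, then graded compound concentrations for 72 h at 37 °C in 5% CO₂. MTT (5 mg/mL solution) added for 4 h, formazan taken up in DMSO, read at 570/690 nm. IC50 is 50% absorbance reduction relative to control. At least two independent experiments averaged.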
# [11] = tested on: SBC-3; assay: Cytotoxic activity against human tumor SBC-3 lung cells; format: functional, cell-based
# Procedure, shortened: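 SBC-3 cells cultured in RPMI 1640 plus 10% FBS. Plated at (1-2) × 10⁴ cells/mL, preincubated 24 h, then compound at various concentrations for 72 h at 37 °C in 5% CO₂. MTT solution (5 mg/mL) for 4 h, DMSO solubilization, absorbance 570 nm with 690 nm reference. IC50 is the dose halving absorbance vs control. Mean of at least two independent runs.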
# [12] = tested on: SK-OV-3; assay: Cytotoxic activity against human tumor SK-OV-3 ovary cells; format: functional, cell-based; conditions: SK-OV-3, Female gonad
# Procedure, shortened: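 SKOV3 cells grown in RPMI 1640 with 10% heat-inactivated FBS. Cells at (1-2) × 10⁴ cells/mL, preincubated 24 h, treated with graded concentrations for 72 h at 37 °C in 5% CO₂. MTT readout (5 mg/mL, 4 h), formazan in DMSO, absorbance 570 nm/690 nm. IC50 is the concentration for 50% absorbance reduction vs control. Mean of at least two independent experiments.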
# [13] = tested on: SCaBER; assay: Cytotoxic activity against human tumor SCaBER bladder cells; format: functional, cell-based
# Procedure, shortened: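 SCaBER cells maintained in EMEM with 10% FBS and nonessential amino acids. Seeded at (1-2) × 10⁴ cells/mL, 24 h preincubation, then 72 h compound exposure at various concentrations at 37 °C in 5% CO₂. MTT (5 mg/mL) for 4 h, then DMSO, read at 570/690 nm. IC50 is 50% absorbance drop vs control. At least two independent experiments averaged.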
# [14] = tested on: Hs746T; assay: Cytotoxic activity against human tumor Hs 746.T stomach cells; format: functional, cell-based; procedure, shortened: as §2
# [15] = tested on: HL-60; assay: Cytotoxic activity against human tumor HL-60 leukemia cells; format: functional, cell-based
# Procedure, shortened: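 HL-60 cells grown in RPMI 1640 with 20% FBS. Seeded at (1-2) × 10⁴ cells/mL, preincubated 24 h, then exposed to a range of compound concentrations for 72 h at 37 °C in 5% CO₂. Read by MTT (5 mg/mL solution, 4 h), formazan dissolved in DMSO, absorbance 570 nm/690 nm. IC50 is the concentration giving 50% absorbance reduction vs control. Mean of at least two independent experiments.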
compound,measurement,setting,value
Cl.Nc1cc2c(=O)c(C(=O)O)cn(-c3nccs3)c2nc1N1CCC(N)C1 (stereo not given),IC50,[1],1.01 µg/mL
Cl.NC1CCN(c2cc(C(F)(F)F)c3c(=O)c(C(=O)O)cn(-c4nccs4)c3n2)C1 (stereo not given),IC50,[1],0.098 µg/mL
Cc1cc(-c2ccc3c(=O)c(C(=O)O)cn(-c4nccs4)c3n2)cc(C)n1,IC50,[1],7.37 µg/mL
Cl.NC1CCN(c2cc(Cl)c3c(=O)c(C(=O)O)cn(-c4nccs4)c3n2)C1 (stereo not given),IC50,[1],0.049 µg/mL
C[C@H]1[C@H](N)CCN1c1ccc2c(=O)c(C(=O)O)cn(-c3nccs3)c2n1.Cl,IC50,[1],0.094 µg/mL
Cl.NC1CCN(c2ccc3c(=O)c(C(=O)O)cn(-c4nccs4)c3n2)C1 (stereo not given),T/C,[2],125%
same,T/C,[3],188%
same,solubility,[4],6.9 µg/mL
same,T/C,[5],275%
same,IC50,[1],0.01 µg/mL
CN[C@@H]1CN(c2ccc3c(=O)c(C(=O)O)cn(-c4nccs4)c3n2)C[C@H]1OC.Cl,T/C,[3],163%
same,solubility,[4],19800 µg/mL
same,T/C,[6],188%
same,T/C,[7],125%
same,T/C,[8],300%
same,T/C,[5],238%
same,IC50,[1],0.021 µg/mL
same,T/C,[9],125%
CN[C@@H]1CN(c2ccc3c(=O)c(C(=O)O)cn(-c4nccs4)c3n2)[C@H]1C.Cl,IC50,[1],0.041 µg/mL
Cl.O=C(O)c1cn(-c2nccs2)c2nc(N3CCNCC3)ccc2c1=O,IC50,[1],0.057 µg/mL
CN[C@H]1CN(c2ccc3c(=O)c(C(=O)O)cn(-c4nccs4)c3n2)C[C@@H]1C.Cl,T/C,[2],75%
same,T/C,[3],188%
same,solubility,[4],6.2 µg/mL
same,T/C,[5],288%
same,IC50,[1],0.012 µg/mL
CNC1CN(c2ccc3c(=O)c(C(=O)O)cn(-c4nccs4)c3n2)C1.Cl,IC50,[1],0.024 µg/mL
CN[C@H]1CN(c2ccc3c(=O)c(C(=O)O)cn(-c4nccs4)c3n2)C[C@@H]1OC.Cl [listing 1 of 2 here],T/C,[3],225%
same,solubility,[4],23700 µg/mL
same,T/C,[6],275%
same,T/C,[7],150%
same,T/C,[8],>375%
same,T/C,[5],>375%
same,IC50,[1],0.0075 µg/mL
same,T/C,[9],188%
CN[C@H]1CN(c2ccc3c(=O)c(C(=O)O)cn(-c4nccs4)c3n2)C[C@@H]1OC [VOSAROXIN],IC50,[10],0.388 µg/mL
same,IC50,[11],0.0319 µg/mL
same,IC50,[12],0.266 µg/mL
same,IC50,[13],0.121 µg/mL
same,IC50,[14],0.194 µg/mL
same,IC50,[15],0.0498 µg/mL
Cl.NC1CCN(c2nc3c(cc2[N+](=O)[O-])c(=O)c(C(=O)O)cn3-c2nccs2)C1 (stereo not given),IC50,[1],2.29 µg/mL
C[C@H]1CN(c2ccc3c(=O)c(C(=O)O)cn(-c4nccs4)c3n2)C[C@]1(C)N.Cl,IC50,[1],0.02 µg/mL
CN[C@H]1CN(c2ccc3c(=O)c(C(=O)O)cn(-c4nccs4)c3n2)C[C@@H]1SC.Cl,IC50,[1],0.02 µg/mL
COc1ccccc1N1CCN(c2ccc3c(=O)c(C(=O)O)cn(-c4nccs4)c3n2)CC1.Cl,IC50,[1],> 1 µg/mL
Cl.Nc1cc(N2CCC(N)C2)nc2c1c(=O)c(C(=O)O)cn2-c1nccs1 (stereo not given),IC50,[1],0.0081 µg/mL
C[C@@H]1CN(c2ccc3c(=O)c(C(=O)O)cn(-c4nccs4)c3n2)C[C@H](C)N1.Cl,IC50,[1],0.081 µg/mL
Cl.O=C(O)c1cn(-c2nccs2)c2nc(N3CCOCC3)ccc2c1=O,IC50,[1],0.12 µg/mL
CISPLATIN,T/C,[3],239%
same,T/C,[6],290%
same,T/C,[7],154%
same,T/C,[9],186%
Cl.O=C(O)c1cn(-c2nccs2)c2nc(N3C[C@@H]4CCCN[C@@H]4C3)ccc2c1=O,IC50,[1],0.017 µg/mL
C#Cc1ccc2c(=O)c(C(=O)O)cn(-c3nccs3)c2n1,IC50,[1],2.3 µg/mL
O=C(O)c1cn(-c2nccs2)c2nc(-c3cc[nH]n3)ccc2c1=O,IC50,[1],4.34 µg/mL
CNC1(C)CCN(c2ccc3c(=O)c(C(=O)O)cn(-c4nccs4)c3n2)C1.Cl (stereo not given),T/C,[2],113%
same,T/C,[3],163%
same,solubility,[4],7.2 µg/mL
same,T/C,[5],225%
same,IC50,[1],0.018 µg/mL
O=C(O)c1cn(-c2nccs2)c2nc(-c3ccccc3)ccc2c1=O,IC50,[1],6.33 µg/mL
CN[C@H]1CN(c2ccc3c(=O)c(C(=O)O)cn(-c4nccs4)c3n2)C[C@H]1OC.Cl,IC50,[1],0.02 µg/mL
C=Cc1ccc2c(=O)c(C(=O)O)cn(-c3nccs3)c2n1,IC50,[1],> 1 µg/mL
Cl.NC1CCN(c2nc3c(cc2O)c(=O)c(C(=O)O)cn3-c2nccs2)C1 (stereo not given),IC50,[1],4.31 µg/mL
CNC1CCN(c2ccc3c(=O)c(C(=O)O)cn(-c4nccs4)c3n2)C1.Cl (stereo not given),T/C,[2],>375%
same,T/C,[3],200%
same,solubility,[4],8 µg/mL
same,T/C,[5],300%
same,IC50,[1],0.01 µg/mL
CNC1CCCN(c2ccc3c(=O)c(C(=O)O)cn(-c4nccs4)c3n2)C1.Cl (stereo not given),IC50,[1],0.52 µg/mL
CO[C@H]1CN(c2ccc3c(=O)c(C(=O)O)cn(-c4nccs4)c3n2)C[C@@H]1N.Cl,T/C,[2],338%
same,T/C,[3],163%
same,solubility,[4],47 µg/mL
same,T/C,[5],238%
same,IC50,[1],0.018 µg/mL
Cl.O=C(O)c1cn(-c2nccs2)c2nc(N3CCc4ccccc4C3)ccc2c1=O,IC50,[1],> 10 µg/mL
COc1cc([C@@H]2c3cc4c(cc3[C@@H](O[C@@H]3O[C@@H]5CO[C@@H](C)O[C@H]5[C@H](O)[C@H]3O)[C@H]3COC(=O)[C@H]23)OCO4)cc(OC)c1O [ETOPOSIDE],IC50,[10],1.6 µg/mL
same,IC50,[11],0.0676 µg/mL
same,T/C,[2],>375%
same,T/C,[3],175%
same,T/C,[6],200%
same,T/C,[7],138%
same,IC50,[12],1.06 µg/mL
same,IC50,[13],0.276 µg/mL
same,IC50,[14],3.29 µg/mL
same,IC50,[15],0.15 µg/mL
same,T/C,[8],>375%
same,T/C,[5],250%
same,T/C,[9],150%
C[C@H]1CN(c2ccc3c(=O)c(C(=O)O)cn(-c4nccs4)c3n2)C[C@@H]1N.Cl,T/C,[2],288%
same,T/C,[3],175%
same,solubility,[4],17 µg/mL
same,T/C,[5],200%
same,IC50,[1],0.0096 µg/mL
CN[C@H]1CN(c2ccc3c(=O)c(C(=O)O)cn(-c4nccs4)c3n2)C[C@@H]1OC.Cl [listing 2 of 2 here],T/C,[2],>375%
same,T/C,[3],200%
same,solubility,[4],20100 µg/mL
same,T/C,[6],225%
same,T/C,[7],150%
same,T/C,[8],300%
same,T/C,[5],250%
same,IC50,[1],0.01 µg/mL
CC1CC(N)CN1c1ccc2c(=O)c(C(=O)O)cn(-c3nccs3)c2n1.Cl (stereo not given),IC50,[1],0.11 µg/mL
Cl.NC1CCN(c2nc3c(cc2Cl)c(=O)c(C(=O)O)cn3-c2nccs2)C1 (stereo not given),IC50,[1],0.227 µg/mL
COc1cccc2c1C(=O)c1c(O)c3c(c(O)c1C2=O)C[C@@](O)(C(=O)CO)C[C@@H]3O[C@H]1C[C@H](N)[C@H](O)[C@H](C)O1 [DOXORUBICIN],T/C,[3],235%
same,T/C,[6],293%
same,T/C,[7],173%
same,T/C,[9],228%
CC1(N)CCN(c2ccc3c(=O)c(C(=O)O)cn(-c4nccs4)c3n2)C1.Cl (stereo not given),T/C,[2],138%
same,T/C,[3],150%
same,solubility,[4],3.8 µg/mL
same,T/C,[5],213%
same,IC50,[1],0.019 µg/mL
Cl.N[C@H]1CN(c2ccc3c(=O)c(C(=O)O)cn(-c4nccs4)c3n2)C[C@@H]1CCl,IC50,[1],0.024 µg/mL
CCN[C@H]1CN(c2ccc3c(=O)c(C(=O)O)cn(-c4nccs4)c3n2)C[C@@H]1OC.Cl,IC50,[1],0.025 µg/mL
Cl.O=C(O)c1cn(-c2nccs2)c2nc(N3CCCC3)ccc2c1=O,IC50,[1],0.066 µg/mL
